# Assays:
# Fulvia fulva = assay: Antifungal activity against Passalora fulva TK5318 at 28 degC measured after 72 hr by microdilution method; type: functional; details: TK5318, 72 h
# Summary of the method: (§1)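 Fungi were kept on malt agar at 4 °C. Spores were washed off with sterile 0.85% saline containing 0.1% Tween 80 and adjusted to about 1.0×10⁵ per well. Compounds were dissolved in DMSO (1 mg/ml stock) and serially diluted in malt broth with inoculum in 96-well plates, 72 h at 28 °C, for MIC. MFC came from subculture into fresh broth for a further 72 h at 28 °C.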
# Aspergillus versicolor = assay: Antifungal activity against Aspergillus versicolor ATCC 11730 at 28 degC measured after 72 hr by microdilution method; type: functional; details: ATCC 11730, 72 h; summary of the method: as §1
# Aspergillus flavus = assay: Antifungal activity against Aspergillus flavus ATCC 9643 at 28 degC measured after 72 hr by microdilution method; type: functional; details: ATCC 9643, 72 h; summary of the method: as §1
# Aspergillus niger = assay: Antifungal activity against Aspergillus niger ATCC 6275 at 28 degC measured after 72 hr by microdilution method; type: functional; details: ATCC 6275, 72 h; summary of the method: as §1
# Trichoderma viride = assay: Antifungal activity against Hypocrea rufa IAM 5061 at 28 degC measured after 72 hr by microdilution method; type: functional; details: IAM 5061, 72 h; summary of the method: as §1
# Aspergillus fumigatus = assay: Antifungal activity against plant isolate Aspergillus fumigatus at 28 degC measured after 72 hr by microdilution method; type: functional; summary of the method: as §1
# Penicillium ochrochloron = assay: Antifungal activity against Penicillium ochrochloron ATCC 9112 at 28 degC measured after 72 hr by microdilution method; type: functional; details: ATCC 9112, 72 h; summary of the method: as §1
# Talaromyces funiculosus = assay: Antifungal activity against Talaromyces funiculosus ATCC 36839 at 28 degC measured after 72 hr by microdilution method; type: functional; details: ATCC 36839, 72 h; summary of the method: as §1
# Listeria monocytogenes [1] = assay: Antibacterial activity against Listeria monocytogenes NCTC 7973 at […] degC measured after 72 hr by microdilution method; type: functional; details: NCTC 7973, 72 h
# Summary of the method: (§2)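 Bactericidal endpoint: after the 24 h broth microdilution (1.0×10⁴ CFU per well, LB broth, […] °C), wells were serially subcultured into plates of fresh broth and incubated a further 72 h. MBC was the lowest concentration with no visible growth, taken as 99.5% killing of the original inoculum.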
# Proteus mirabilis [2] = assay: Antibacterial activity against Proteus mirabilis at […] degC measured after 72 hr by microdilution method; type: functional; summary of the method: as §2
# Salmonella typhimurium [3] = assay: Antibacterial activity against Salmonella enterica subsp. enterica serovar TyphimuriumATCC 13311 at […] degC measured after 72 hr by microdilution method; type: functional, Salmonella enterica subsp. enterica serovar Typhimurium; details: ATCC 13311, 72 h; summary of the method: as §2
# Pseudomonas aeruginosa [4] = assay: Antibacterial activity against Pseudomonas aeruginosa ATCC 27853 at […] degC measured after 72 hr by microdilution method; type: functional; details: ATCC 27853, 72 h; summary of the method: as §2
# Escherichia coli [5] = assay: Antibacterial activity against Escherichia coli ATCC 35210 at […] degC measured after 72 hr by microdilution method; type: functional; details: ATCC 35210, 72 h; summary of the method: as §2
# Staphylococcus aureus [6] = assay: Antibacterial activity against Staphylococcus aureus ATCC 6538 at […] degC measured after 72 hr by microdilution method; type: functional; details: ATCC 6538, 72 h; summary of the method: as §2
# Micrococcus flavus [7] = assay: Antibacterial activity against Micrococcus flavus ATCC 10240 at […] degC measured after 72 hr by microdilution method; type: functional; details: ATCC 10240, 72 h; summary of the method: as §2
# Bacillus cereus [8] = assay: Antibacterial activity against clinical isolate Bacillus cereus at […] degC measured after 72 hr by microdilution method; type: functional; summary of the method: as §2
# Listeria monocytogenes [9] = assay: Antibacterial activity against Listeria monocytogenes NCTC 7973 at […] degC measured after 24 hr by microdilution method; type: functional; details: NCTC 7973, 24 h
# Summary of the method: (§3)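 Bacteria suspended in sterile saline at 1.0×10⁵ CFU/ml and added at 1.0×10⁴ CFU per well to LB broth with compound (1 mg/ml) in 96-well plates. Incubated 24 h at […] °C. MIC was the lowest concentration without visible growth under a binocular microscope. OD 655 nm was read against a blank and a positive control.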
# Salmonella typhimurium [10] = assay: Antibacterial activity against Salmonella enterica subsp. enterica serovar Typhimurium ATCC 13311 at […] degC measured after 24 hr by microdilution method; type: functional; details: ATCC 13311, 24 h; summary of the method: as §3
# Pseudomonas aeruginosa [11] = assay: Antibacterial activity against Pseudomonas aeruginosa ATCC 27853 at […] degC measured after 24 hr by microdilution method; type: functional; details: ATCC 27853, 24 h; summary of the method: as §3
# Proteus mirabilis [12] = assay: Antibacterial activity against Proteus mirabilis at […] degC measured after 24 hr by microdilution method; type: functional; summary of the method: as §3
# Escherichia coli [13] = assay: Antibacterial activity against Escherichia coli ATCC 35210 at […] degC measured after 24 hr by microdilution method; type: functional; details: ATCC 35210, 24 h; summary of the method: as §3
# Staphylococcus aureus [14] = assay: Antibacterial activity against Staphylococcus aureus ATCC 6538 at […] degC measured after 24 hr by microdilution method; type: functional; details: ATCC 6538, 24 h; summary of the method: as §3
# Bacillus cereus [15] = assay: Antibacterial activity against clinical isolate Bacillus cereus at […] degC measured after 24 hr by microdilution method; type: functional; summary of the method: as §3
# Micrococcus flavus [16] = assay: Antibacterial activity against Micrococcus flavus ATCC 10240 at […] degC measured after 24 hr by microdilution method; type: functional; details: ATCC 10240, 24 h; summary of the method: as §3
Structure (SMILES),MIC (Fulvia fulva) [µM],MIC (Aspergillus versicolor) [µM],MIC (Aspergillus flavus) [µM],MIC (Aspergillus niger) [µM],MIC (Trichoderma viride) [µM],MIC (Penicillium ochrochloron) [µM],MIC (Talaromyces funiculosus) [µM],MFC (Fulvia fulva) [µM],MFC (Aspergillus versicolor) [µM],MFC (Aspergillus flavus) [µM],MFC (Aspergillus niger) [µM],MFC (Trichoderma viride) [µM],MFC (Aspergillus fumigatus) [µM],MIC (Aspergillus fumigatus) [µM],MFC (Penicillium ochrochloron) [µM],MFC (Talaromyces funiculosus) [µM],MBC (Listeria monocytogenes [1]) [µM],MBC (Proteus mirabilis [2]) [µM],MBC (Salmonella typhimurium [3]) [µM],MBC (Pseudomonas aeruginosa [4]) [µM],other results
COc1cc(Cc2nnc(Nc3ccc(C(F)(F)F)cc3)s2)c(S(=O)(=O)N(C)C)cc1OC,9.9,9.9,19.9,19.9,9.9,9.9,9.9,19.9,39.8,39.8,39.8,19.9,39.8,19.9,39.8,19.9,79.6,79.6,19.9,39.8,MBC (Escherichia coli [5]): 79.6 µM; MBC (Staphylococcus aureus [6]): 39.8 µM; MBC (Micrococcus flavus [7]): 19.9 µM; MBC (Bacillus cereus [8]): 19.9 µM; MIC (Listeria monocytogenes [9]): 39.8 µM; MIC (Salmonella typhimurium [10]): 9.9 µM; MIC (Pseudomonas aeruginosa [11]): 19.9 µM; MIC (Proteus mirabilis [12]): 19.9 µM; MIC (Escherichia coli [13]): 39.8 µM; MIC (Staphylococcus aureus [14]): 19.9 µM; MIC (Bacillus cereus [15]): 9.9 µM; MIC (Micrococcus flavus [16]): 9.9 µM
COc1cc(Cc2nnc(Nc3ccc(C(F)(F)F)cc3)s2)c(S(=O)(=O)N2CCCCC2)cc1OC,9.2,9.2,18.4,18.4,9.2,18.4,9.2,18.4,18.4,36.8,36.8,18.4,36.8,9.2,36.8,18.4,73.6,73.6,18.4,18.4,MBC (Escherichia coli [5]): 36.8 µM; MBC (Staphylococcus aureus [6]): 36.8 µM; MBC (Micrococcus flavus [7]): 18.4 µM; MBC (Bacillus cereus [8]): 18.4 µM; MIC (Listeria monocytogenes [9]): 18.4 µM; MIC (Salmonella typhimurium [10]): 9.2 µM; MIC (Pseudomonas aeruginosa [11]): 9.2 µM; MIC (Proteus mirabilis [12]): 36.8 µM; MIC (Escherichia coli [13]): 18.4 µM; MIC (Staphylococcus aureus [14]): 18.4 µM; MIC (Bacillus cereus [15]): 9.2 µM; MIC (Micrococcus flavus [16]): 9.2 µM
COc1cc(Cc2nnc(Nc3ccc(Cl)cc3)s2)c(S(=O)(=O)N2CCCCC2)cc1OC,9.8,9.8,9.8,19.7,9.8,19.7,19.7,19.7,19.7,19.7,39.4,19.7,39.4,19.7,39.4,39.4,78.8,78.7,19.7,19.7,MBC (Escherichia coli [5]): 39.4 µM; MBC (Staphylococcus aureus [6]): 39.4 µM; MBC (Micrococcus flavus [7]): 39.4 µM; MBC (Bacillus cereus [8]): 19.7 µM; MIC (Listeria monocytogenes [9]): 39.4 µM; MIC (Salmonella typhimurium [10]): 9.8 µM; MIC (Pseudomonas aeruginosa [11]): 9.8 µM; MIC (Proteus mirabilis [12]): 19.7 µM; MIC (Escherichia coli [13]): 19.7 µM; MIC (Staphylococcus aureus [14]): 19.7 µM; MIC (Bacillus cereus [15]): 9.8 µM; MIC (Micrococcus flavus [16]): 19.7 µM
COc1cc(Cc2nnc(Nc3ccccc3)s2)c(S(=O)(=O)N2CCCC2)cc1OC,10.9,21.7,21.7,21.7,10.9,21.7,21.7,21.7,43.4,43.4,43.4,21.7,43.4,21.7,43.4,43.4,43.4,43.4,21.7,43.4,MBC (Escherichia coli [5]): 43.4 µM; MBC (Staphylococcus aureus [6]): 43.4 µM; MBC (Micrococcus flavus [7]): 21.7 µM; MBC (Bacillus cereus [8]): 21.7 µM; MIC (Listeria monocytogenes [9]): 21.7 µM; MIC (Salmonella typhimurium [10]): 10.9 µM; MIC (Pseudomonas aeruginosa [11]): 21.7 µM; MIC (Proteus mirabilis [12]): 21.7 µM; MIC (Escherichia coli [13]): 21.7 µM; MIC (Staphylococcus aureus [14]): 21.7 µM; MIC (Bacillus cereus [15]): 10.9 µM; MIC (Micrococcus flavus [16]): 10.9 µM
COc1cc(Cc2nnc(Nc3ccc(Cl)cc3)s2)c(S(=O)(=O)N2CCCC2)cc1OC,10.1,20.2,20.2,20.2,10.1,20.2,10.1,20.2,40.4,40.4,40.4,20.2,40.4,20.2,40.4,20.2,40.4,40.4,20.2,40.4,MBC (Escherichia coli [5]): 40.4 µM; MBC (Staphylococcus aureus [6]): 40.4 µM; MBC (Micrococcus flavus [7]): 40.4 µM; MBC (Bacillus cereus [8]): 40.4 µM; MIC (Listeria monocytogenes [9]): 40.4 µM; MIC (Salmonella typhimurium [10]): 10.1 µM; MIC (Pseudomonas aeruginosa [11]): 20.2 µM; MIC (Proteus mirabilis [12]): 20.2 µM; MIC (Escherichia coli [13]): 15.2 µM; MIC (Staphylococcus aureus [14]): 20.2 µM; MIC (Bacillus cereus [15]): 20.2 µM; MIC (Micrococcus flavus [16]): 20.2 µM

# Now from value to compound, other results behind:
MIC (Fulvia fulva) [µM],MIC (Aspergillus versicolor) [µM],MIC (Aspergillus flavus) [µM],MIC (Aspergillus niger) [µM],MIC (Trichoderma viride) [µM],MIC (Penicillium ochrochloron) [µM],MIC (Talaromyces funiculosus) [µM],Structure (SMILES),MFC (Fulvia fulva) [µM],MFC (Aspergillus versicolor) [µM],MFC (Aspergillus flavus) [µM],MFC (Aspergillus niger) [µM],MFC (Trichoderma viride) [µM],MFC (Aspergillus fumigatus) [µM],MIC (Aspergillus fumigatus) [µM],MFC (Penicillium ochrochloron) [µM],MFC (Talaromyces funiculosus) [µM],MBC (Listeria monocytogenes [1]) [µM],MBC (Proteus mirabilis [2]) [µM],MBC (Salmonella typhimurium [3]) [µM],MBC (Pseudomonas aeruginosa [4]) [µM],other results
11.5,11.5,23,23,11.5,23,11.5,COc1cc(Cc2nnc(Nc3ccccc3)s2)c(S(=O)(=O)N(C)C)cc1OC,23,23,46,46,23,46,11.5,46,23,92,46,92,46,MBC (Escherichia coli [5]): 46 µM; MBC (Staphylococcus aureus [6]): 92 µM; MBC (Micrococcus flavus [7]): 17.5 µM; MBC (Bacillus cereus [8]): 46 µM; MIC (Listeria monocytogenes [9]): 46 µM; MIC (Salmonella typhimurium [10]): 46 µM; MIC (Pseudomonas aeruginosa [11]): 46 µM; MIC (Proteus mirabilis [12]): 46 µM; MIC (Escherichia coli [13]): 46 µM; MIC (Staphylococcus aureus [14]): 46 µM; MIC (Bacillus cereus [15]): 23 µM; MIC (Micrococcus flavus [16]): 11.5 µM
10.5,20.9,20.9,20.9,10.5,10.9,10.5,COc1cc(Cc2nnc(Nc3ccc([N+](=O)[O-])cc3)s2)c(S(=O)(=O)N(C)C)cc1OC,20.9,41.8,41.8,41.8,20.9,41.8,20.9,41.8,20.9,83.6,83.6,20.9,41.8,MBC (Escherichia coli [5]): 83.6 µM; MBC (Staphylococcus aureus [6]): 83.6 µM; MBC (Micrococcus flavus [7]): 83.6 µM; MBC (Bacillus cereus [8]): 20.9 µM; MIC (Listeria monocytogenes [9]): 41.8 µM; MIC (Salmonella typhimurium [10]): 10.5 µM; MIC (Pseudomonas aeruginosa [11]): 15.7 µM; MIC (Proteus mirabilis [12]): 41.8 µM; MIC (Escherichia coli [13]): 20.9 µM; MIC (Staphylococcus aureus [14]): 41.8 µM; MIC (Bacillus cereus [15]): 10.5 µM; MIC (Micrococcus flavus [16]): 20.9 µM

# Source: ChEMBL document CHEMBL3045677, “Sulfonamide-1,2,4-thiadiazole derivatives as antifungal and antibacterial agents: synthesis, biological evaluation, lipophilicity, and conformational studies” (2010)
